Laboratory results: paper PMC3361640 (Insect Biochemistry and Molecular Biology, 2012)

Assays:
[1] = tested on: Megacyllene caryae adults; details: adult M. caryae, field; ref Mitchell, 2012; cited from earlier work
[2] = tested on: BmOr 1; details: ref Nakagawa et al., 2005; cited from earlier work
[3] = tested on: McOr3; assay: McOr3 co-expressed with Orco; assay type: cell-based, Megacyllene caryae; details: McOr3, odorant at 30 µM applied 20 s
In short: (§1)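 Defolliculated Xenopus laevis oocytes (collagenase B, 2 h, room temperature) were co-injected with receptor and Orco (McOr1) cRNA and incubated 3–7 d. Two-electrode voltage clamp was run at −70 mV with 3 M KCl electrodes (0.2–2.0 MΩ) in ND96. Pheromone components and isomers, diluted in ND96, were applied at 30 µM for 20 s at 1.6 ml/min. Currents were filtered at 20 Hz and sampled at 100 Hz.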

[4] = tested on: McOr5; assay: McOr5 co-expressed with Orco; assay type: cell-based, Megacyllene caryae; details: McOr5, odorant at 30 µM applied 20 s
In short: as §1

[5] = tested on: McOr20; assay: McOr20 co-expressed with Orco; assay type: cell-based, Megacyllene caryae; details: for Current response of receptor in separate screen: McOr20, odorant at 100 µM, data not shown; for Current response of receptor in screen: McOr20, odorant at 30 µM applied 20 s
[6] = tested on: BmOr3; details: ref Nakagawa et al., 2005; cited from earlier work
[7] = tested on: AmOr11; details: AmOr11, Xenopus assay; ref Wanner et al., 2007; cited from earlier work

For `CC(C)=CCCC(C)=CC=O` (mixture of isomers) [Citral, citral], the Attraction of beetles [1] is listed as “attracts males and females in similar numbers”.
In the case of `CCC/C=C\C=C\CCCCCCCCCO` [bombykol], the EC50 [2] is given as 1500 nM.
With `CC[C@H](C)CO` [(S)-methylbutan-1-ol, (S)-2-methylbutan-1-ol] the “Current response of receptor in screen” value [3] was “responded with high sensitivity”.
With `OCCc1ccccc1` [2-phenylethanol] the “Current response of receptor in screen” value [4] was “sensitive”.
With `CCC[C@H](O)[C@@H](C)O` [(2R,3S)-2,3-hexanediol] the “Current response of receptor in separate screen” value [5] was “responded”.
In the case of `CCC/C=C\C=C\CCCCCCCCC=O` [bombykal], the EC50 [6] is listed as 260 nM.
For `CC(=O)CCCCCC=CC(=O)O` [9-oxo-2-decenoic acid], the EC50 [7] is listed as 280 nM.
For `CCC[C@@H](O)C(C)=O` [(R)-3-hydroxyhexan-2-one], the “Current response of receptor in screen” value [5] was “sensitive”.
In the case of `CCC[C@H](O)[C@H](C)O` [(2S,3S)-2,3-hexanediol], the “Current response of receptor in separate screen” value [5] is reported as “responded”.
In the case of `CCC[C@@H](O)[C@H](C)O` [(2S,3R)-2,3-hexanediol], the “Current response of receptor in screen” value [5] is reported as “sensitive”.
